For series [1], the target named is Beta-3 adrenergic receptor (Homo sapiens, UniProt P13945). In words: Agonist activity at recombinant human beta3 adrenergic receptor expressed in CHO cells assessed as accumulation of cyclic AMP after 30 mins. It is filed as cell-based.
For series [2], the target named is T1, Alpha-1A adrenergic receptor (Homo sapiens, UniProt P35348).
T1 sequence (P35348 whole entry): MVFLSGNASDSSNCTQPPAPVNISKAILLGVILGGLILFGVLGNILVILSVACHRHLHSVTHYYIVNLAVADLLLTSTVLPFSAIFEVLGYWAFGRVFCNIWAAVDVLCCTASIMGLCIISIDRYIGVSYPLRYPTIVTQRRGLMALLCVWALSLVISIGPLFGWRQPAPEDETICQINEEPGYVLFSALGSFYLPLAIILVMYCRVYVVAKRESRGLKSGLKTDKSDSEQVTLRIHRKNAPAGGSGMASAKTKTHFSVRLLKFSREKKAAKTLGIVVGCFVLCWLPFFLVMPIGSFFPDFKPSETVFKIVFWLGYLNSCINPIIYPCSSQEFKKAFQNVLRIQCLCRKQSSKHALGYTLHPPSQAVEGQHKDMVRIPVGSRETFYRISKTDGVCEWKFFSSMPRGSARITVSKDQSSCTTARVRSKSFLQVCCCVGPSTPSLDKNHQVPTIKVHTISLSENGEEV
In words: Agonist activity at recombinant human alpha1A adrenergic receptor expressed in HEK293 cells assessed as intercellular Ca mobilization by Fura-2AM dye-based fluorescence assay. It is filed as cell-based.

Series [3] deals with T1, Alpha-1A adrenergic receptor. Briefly: Intrinsic activity at recombinant human alpha1A adrenergic receptor expressed in HEK293 cells assessed as intercellular Ca mobilization by Fura-2AM dye-based fluorescence assay relative to norepinephrine. Format: cell-based. Conditions: read-out: Intrinsic activity.
A further series is filed under the species Homo sapiens. Briefly: Selectivity ratio of EC50 for recombinant human alpha1A adrenergic receptor to EC50 for recombinant human beta3 adrenergic receptor.
Series [4] is described as follows: Intrinsic clearance in human liver microsomes at 1 uM in presence of NADPH by LC-MS/MS analysis. Format: ADME, microsome. The settings on record: […]. Summed up:
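Pooled mixed-gender human liver microsomes (0.5 mg/mL) in 100 mM potassium phosphate pH 7.4 with NADPH-regenerating mix plus UDP-GA, test compound 1 µM, 15 min at 37 °C. Acetonitrile stop, LC-MS/MS. k from the remaining fraction. CLint,u is scaled with 48.8 mg protein/g liver and 25.7 g liver/kg, and corrected by fu from equilibrium dialysis (1 µM, 0.5 mg/mL, 6 h, 37 °C).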
On the technique in general: Microsomes from liver hold many membrane-bound enzymes, among them those of drug oxidation.

Series [5] is described as follows: Intrinsic clearance in Sprague-Dawley rat liver microsomes at 0.5 uM in presence of NADPH by LC-MS/MS analysis. It is filed as ADME, microsome. The settings on record: […]. Summed up: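 Pooled male Sprague-Dawley rat liver microsomes (0.5 mg/mL final) in 100 mM Tris-HCl pH 7.4 with NADPH-regenerating mix plus UDP-GA, test compound 0.5 µM, 20 min at 37 °C. Acetonitrile stop, LC-MS/MS. CLint,u is scaled with 44.8 mg protein/g liver and 40.0 g liver/kg, and corrected by fu from ultracentrifugation (160,000g, 16 h, 37 °C).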

Series [6] is described as follows: Solubility of the compound at pH 6.8 buffer solution after 18 hrs by HPLC analysis. Format: physicochemical.
The nature of series [7]: AUC in Sprague-Dawley rat at 5 mg/kg, po by LC-MS/MS analysis. It is filed as ADME, organism-based. Conditions: in vivo. Summed up:
(§1)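 Male Sprague-Dawley rats (n = 2 or 3) dosed orally at 5 mg/kg in saline or water (5 mL/kg). Blood taken from the subclavian vein at 0.5, 1, 2, 4, 6 and 8 h; plasma separated by centrifugation, stored at -20 °C, and drug levels measured by LC-MS/MS. Values are mean ± SD (n = 3) or the average of two experiments.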

Series [8] is described as follows: Half life in Sprague-Dawley rat at 5 mg/kg, po by LC-MS/MS analysis. Format: ADME, organism-based. The settings on record: in vivo. Summed up: as §1
In series [9] the target is Beta-1 adrenergic receptor (Homo sapiens, UniProt P08588). Briefly: Agonist activity at recombinant human beta1 adrenergic receptor expressed in CHO cells assessed as accumulation of cyclic AMP after 30 mins. Format: cell-based.
Beta-1 adrenergic receptor, sequence (P08588 whole entry): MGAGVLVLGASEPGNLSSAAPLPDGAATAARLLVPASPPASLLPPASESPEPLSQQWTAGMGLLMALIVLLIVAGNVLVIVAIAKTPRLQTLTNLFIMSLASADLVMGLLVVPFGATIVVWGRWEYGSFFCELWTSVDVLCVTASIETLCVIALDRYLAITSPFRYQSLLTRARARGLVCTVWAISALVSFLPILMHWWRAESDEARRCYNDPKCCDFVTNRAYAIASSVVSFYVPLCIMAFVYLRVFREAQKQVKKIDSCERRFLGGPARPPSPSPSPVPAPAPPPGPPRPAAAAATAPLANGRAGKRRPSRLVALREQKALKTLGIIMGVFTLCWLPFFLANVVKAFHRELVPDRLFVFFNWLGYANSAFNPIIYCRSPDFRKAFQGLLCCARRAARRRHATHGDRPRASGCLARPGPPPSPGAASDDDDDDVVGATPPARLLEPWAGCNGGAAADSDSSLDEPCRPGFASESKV
Series [10] concerns the target T2, Beta-2 adrenergic receptor (Homo sapiens, UniProt P07550). Briefly: Agonist activity at recombinant human beta2 adrenergic receptor expressed in CHO cells assessed as accumulation of cyclic AMP after 30 mins. It is filed as cell-based.
Another series deals with T3, CYP2B6 (Homo sapiens, UniProt P20813).
T3 sequence (P20813 whole entry): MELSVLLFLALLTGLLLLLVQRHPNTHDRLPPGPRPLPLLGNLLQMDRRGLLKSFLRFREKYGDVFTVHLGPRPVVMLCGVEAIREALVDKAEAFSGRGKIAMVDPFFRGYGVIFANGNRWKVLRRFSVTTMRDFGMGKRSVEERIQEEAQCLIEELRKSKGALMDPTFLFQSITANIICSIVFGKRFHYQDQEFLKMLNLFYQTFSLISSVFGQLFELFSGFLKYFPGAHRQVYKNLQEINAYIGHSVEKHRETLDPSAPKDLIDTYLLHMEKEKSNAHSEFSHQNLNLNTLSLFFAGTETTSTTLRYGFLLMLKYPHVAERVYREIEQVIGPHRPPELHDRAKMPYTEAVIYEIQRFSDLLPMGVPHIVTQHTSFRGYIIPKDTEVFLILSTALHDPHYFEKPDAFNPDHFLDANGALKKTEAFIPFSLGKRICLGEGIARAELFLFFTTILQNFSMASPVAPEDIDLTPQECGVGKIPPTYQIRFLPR
In words: Inhibition of CYP2B6 (unknown origin) at 10 uM relative to control. Format: ADME.

The target in another series is CYP2C19 (Homo sapiens, UniProt P33261). In words: Inhibition of CYP2C19 (unknown origin) at 10 uM relative to control. Format: ADME.
CYP2C19, sequence (P33261 whole entry): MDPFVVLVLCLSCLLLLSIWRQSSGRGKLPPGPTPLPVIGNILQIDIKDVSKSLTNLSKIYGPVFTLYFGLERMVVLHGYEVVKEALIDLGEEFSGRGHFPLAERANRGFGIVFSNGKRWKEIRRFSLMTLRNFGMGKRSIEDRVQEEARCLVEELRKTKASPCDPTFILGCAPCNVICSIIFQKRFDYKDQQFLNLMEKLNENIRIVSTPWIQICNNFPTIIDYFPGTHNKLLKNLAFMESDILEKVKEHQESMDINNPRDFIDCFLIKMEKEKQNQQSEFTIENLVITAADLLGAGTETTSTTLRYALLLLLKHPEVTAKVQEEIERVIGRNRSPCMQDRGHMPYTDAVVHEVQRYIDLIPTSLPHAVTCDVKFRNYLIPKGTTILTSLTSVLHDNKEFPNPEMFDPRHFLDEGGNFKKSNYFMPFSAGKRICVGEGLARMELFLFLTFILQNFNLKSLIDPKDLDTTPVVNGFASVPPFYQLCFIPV
A further series concerns the target CYP2C9 (Homo sapiens, UniProt P11712). Briefly: Inhibition of CYP2C9 (unknown origin) at 10 uM relative to control. Format: ADME.
In the next series the target is CYP2D6 (Homo sapiens, UniProt P10635). Briefly: Inhibition of CYP2D6 (unknown origin) at 10 uM relative to control. It is filed as ADME.
CYP2D6, sequence (P10635 whole entry): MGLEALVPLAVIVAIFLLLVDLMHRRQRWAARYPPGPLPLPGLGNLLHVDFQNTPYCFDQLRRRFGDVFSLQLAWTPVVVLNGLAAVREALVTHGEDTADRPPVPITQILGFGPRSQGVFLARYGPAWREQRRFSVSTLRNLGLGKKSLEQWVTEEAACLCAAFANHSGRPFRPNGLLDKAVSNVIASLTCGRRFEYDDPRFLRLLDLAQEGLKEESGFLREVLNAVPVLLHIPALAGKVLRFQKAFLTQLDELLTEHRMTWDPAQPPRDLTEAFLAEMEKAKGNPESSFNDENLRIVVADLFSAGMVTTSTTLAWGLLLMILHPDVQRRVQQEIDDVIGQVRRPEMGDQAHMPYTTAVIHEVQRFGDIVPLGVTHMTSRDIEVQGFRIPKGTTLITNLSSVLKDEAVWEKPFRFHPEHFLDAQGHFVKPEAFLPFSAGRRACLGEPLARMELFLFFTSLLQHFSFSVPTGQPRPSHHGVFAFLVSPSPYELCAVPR
A further series deals with Rattus norvegicus. Briefly: Cardiotoxicity in Sprague-Dawley rat assessed as decrease in mean blood pressure at 3 mg/kg, iv after 30 mins (reference value: 5.4 +/- 1.9%). Format: toxicity, organism-based. On the set-up: scale not given: the % may be the effect or the level left. The settings on record: in vivo, 0.5 h.
Series [11] deals with Adrenoceptor beta 3 (Callithrix jacchus) (UniProt F6XZF4). Briefly: Agonist activity at beta3 adrenergic receptor in marmoset urinary bladder smooth muscle strips assessed as induction of KCl-precontracted muscle relaxation treated every 20 mins.
Adrenoceptor beta 3 (Callithrix jacchus), sequence (F6XZF4 as listed by the source): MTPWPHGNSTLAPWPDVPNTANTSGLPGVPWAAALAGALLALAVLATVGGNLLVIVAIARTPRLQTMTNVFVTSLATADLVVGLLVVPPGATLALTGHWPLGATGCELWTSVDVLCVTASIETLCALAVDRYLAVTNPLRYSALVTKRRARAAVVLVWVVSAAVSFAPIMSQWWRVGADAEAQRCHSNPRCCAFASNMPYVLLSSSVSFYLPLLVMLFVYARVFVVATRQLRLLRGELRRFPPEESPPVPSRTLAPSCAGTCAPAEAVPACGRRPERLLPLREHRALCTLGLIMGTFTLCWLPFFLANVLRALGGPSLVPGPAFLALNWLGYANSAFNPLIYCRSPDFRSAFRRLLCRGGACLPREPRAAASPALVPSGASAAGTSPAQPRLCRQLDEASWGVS
The target in series [12] is T2, Beta-2 adrenergic receptor. In words: Intrinsic activity at recombinant human beta2 adrenergic receptor assessed as accumulation of cyclic AMP after 30 mins relative to isoproterenol.

Converted amounts (≈) assume the structure as drawn.

T2 sequence (P07550 whole entry): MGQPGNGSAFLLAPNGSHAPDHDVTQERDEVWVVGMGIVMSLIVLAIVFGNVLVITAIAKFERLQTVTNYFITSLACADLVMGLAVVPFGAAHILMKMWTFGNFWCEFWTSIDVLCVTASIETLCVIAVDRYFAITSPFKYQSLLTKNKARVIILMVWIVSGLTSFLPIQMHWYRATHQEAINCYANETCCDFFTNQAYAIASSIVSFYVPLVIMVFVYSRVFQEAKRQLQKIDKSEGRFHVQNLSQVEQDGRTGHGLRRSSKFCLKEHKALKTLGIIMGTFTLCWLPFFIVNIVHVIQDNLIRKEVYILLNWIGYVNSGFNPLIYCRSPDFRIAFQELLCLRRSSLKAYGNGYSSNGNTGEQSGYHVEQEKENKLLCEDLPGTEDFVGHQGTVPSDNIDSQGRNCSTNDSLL
Beta-3 adrenergic receptor, sequence (P13945 whole entry): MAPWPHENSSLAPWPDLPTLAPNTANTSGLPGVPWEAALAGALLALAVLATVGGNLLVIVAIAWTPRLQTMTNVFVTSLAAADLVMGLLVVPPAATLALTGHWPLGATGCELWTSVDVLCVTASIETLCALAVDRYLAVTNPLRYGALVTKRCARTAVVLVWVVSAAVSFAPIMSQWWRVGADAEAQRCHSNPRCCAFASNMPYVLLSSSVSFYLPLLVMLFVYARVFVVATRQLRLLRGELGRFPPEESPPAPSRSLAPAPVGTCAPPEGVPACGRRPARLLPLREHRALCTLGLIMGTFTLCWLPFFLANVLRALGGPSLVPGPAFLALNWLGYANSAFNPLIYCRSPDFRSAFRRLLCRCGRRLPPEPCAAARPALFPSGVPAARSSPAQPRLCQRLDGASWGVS
CYP2C9, sequence (P11712 whole entry): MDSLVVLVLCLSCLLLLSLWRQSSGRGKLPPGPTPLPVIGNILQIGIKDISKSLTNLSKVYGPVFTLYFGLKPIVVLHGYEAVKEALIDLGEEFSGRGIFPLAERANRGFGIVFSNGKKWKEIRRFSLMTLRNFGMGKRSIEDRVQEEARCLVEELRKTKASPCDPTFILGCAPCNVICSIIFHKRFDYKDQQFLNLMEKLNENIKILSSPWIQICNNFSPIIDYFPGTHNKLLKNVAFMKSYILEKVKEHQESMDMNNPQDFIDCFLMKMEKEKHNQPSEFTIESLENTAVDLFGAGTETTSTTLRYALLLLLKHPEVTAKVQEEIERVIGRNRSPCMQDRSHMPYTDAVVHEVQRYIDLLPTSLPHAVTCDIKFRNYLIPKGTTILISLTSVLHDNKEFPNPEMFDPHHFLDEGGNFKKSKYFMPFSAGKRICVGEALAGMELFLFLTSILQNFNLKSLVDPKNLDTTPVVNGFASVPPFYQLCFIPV

On to `Cc1n[nH]c2cc(OCCNC[C@H](O)c3cccc(NS(=O)(=O)C4CCC4)c3)ccc12`, for which the EC50 (commonly the concentration that produces a half-maximal response) was 0.018 µM in series [1], above 10 µM in [2], above 10 µM in series [9] and above 10 µM in series [10]. Further, in [3], the Emax came out at 0%. In addition, the Ratio EC50 in the series listed under Homo sapiens was above 556. Moreover, the CLint scaled at 1 µM in [4] is 57 mL/min/kg. Also, the CLint scaled at 0.5 µM in series [5] was found to be 52 mL/min/kg. Also, the solubility (in general, how much of the substance goes into solution per volume) at 18 h in series [6] is 278 µM (≈ 124 µg/mL). Further, the AUC (as a rule, concentration integrated over time) in [7] was determined as 312 ng·h/mL. The half-life (commonly how long it takes for the measured level to halve) in series [8] was 3.01 h. Moreover, the inhibition at 10 µM against CYP2B6, on CYP2C19, at CYP2C9 and against CYP2D6 was below 34% in each case. Besides, the results for the Activity (with Rattus norvegicus; in series [11]) were 12.9% and “Dose-dependent effect”, respectively. Also, in series [12], the Emax at 0.5 h amounted to 4%.
